Results published in ChEMBL document CHEMBL1177891, “Synthesis and bioassay of pyrrolyl oxazolines and thiazolines” (2010).
Converted amounts (≈) assume the structure as drawn.

Legend:
Assay type in all cases: functional
Staphylococcus aureus [1] = experiment: Antibacterial activity against Staphylococcus aureus at 100 ug/disk after 24 hrs by disk diffusion method; conditions: read-out: IZ
How it was run: (§1)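 Agar disc diffusion on nutrient agar with NCIM bacteria. 6 mm sterile paper discs moistened with compound in DMSO (100 or 200 μg/disc) placed on pre-inoculated plates. Incubated at 37 °C; growth-inhibition zone diameter measured after 24 h. Chloramphenicol control.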

Staphylococcus aureus [2] = experiment: Antibacterial activity against Staphylococcus aureus at 200 ug/disk after 24 hrs by disk diffusion method; conditions: read-out: IZ; how it was run: as §1
Bacillus subtilis [3] = experiment: Antibacterial activity against Bacillus subtilis at 100 ug/disk after 24 hrs by disk diffusion method; conditions: read-out: IZ; how it was run: as §1
Bacillus subtilis [4] = experiment: Antibacterial activity against Bacillus subtilis at 200 ug/disk after 24 hrs by disk diffusion method; conditions: read-out: IZ; how it was run: as §1
Klebsiella pneumoniae [5] = experiment: Antibacterial activity against Klebsiella pneumoniae at 100 ug/disk after 24 hrs by disk diffusion method; conditions: read-out: IZ; how it was run: as §1
Klebsiella pneumoniae [6] = experiment: Antibacterial activity against Klebsiella pneumoniae at 200 ug/disk after 24 hrs by disk diffusion method; conditions: read-out: IZ; how it was run: as §1
Proteus vulgaris [7] = experiment: Antibacterial activity against Proteus vulgaris at 100 ug/disk after 24 hrs by disk diffusion method; conditions: read-out: IZ; how it was run: as §1
Proteus vulgaris [8] = experiment: Antibacterial activity against Proteus vulgaris at 200 ug/disk after 24 hrs by disk diffusion method; conditions: read-out: IZ; how it was run: as §1
Fusarium solani [9] = experiment: Antifungal activity against Fusarium solani at 100 ug/disk after 48 hrs by disk diffusion method; conditions: read-out: IZ
How it was run: (§2)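 Fungi from NCIM on nutrient agar plates, pre-inoculated. 6 mm paper discs carrying 100 or 200 μg compound in DMSO applied. Plates incubated at 37 °C and inhibition zone diameter measured at 48 h. Ketoconazole control.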

Fusarium solani [10] = experiment: Antifungal activity against Fusarium solani at 200 ug/disk after 48 hrs by disk diffusion method; conditions: read-out: IZ; how it was run: as §2
Curvularia lunata [11] = experiment: Antifungal activity against Curvularia lunata at 100 ug/disk after 48 hrs by disk diffusion method; conditions: read-out: IZ; how it was run: as §2
Curvularia lunata [12] = experiment: Antifungal activity against […] lunata at 200 ug/disk after 48 hrs by disk diffusion method; conditions: read-out: IZ; how it was run: as §2
Aspergillus niger [13] = experiment: Antifungal activity against Aspergillus niger at 100 ug/disk after 48 hrs by disk diffusion method; conditions: read-out: IZ; how it was run: as §2
Aspergillus niger [14] = experiment: Antifungal activity against Aspergillus niger at 200 ug/disk after 48 hrs by disk diffusion method; conditions: read-out: IZ; how it was run: as §2
Staphylococcus aureus [15] = experiment: Antibacterial activity against Staphylococcus aureus after 24 hrs by microdilution susceptibility assay
How it was run: (§3)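 Bacterial strains from NCIM. Broth microdilution: stocks at 800 μg/ml in DMSO, two-fold dilutions 400, 200, 100 ... 6.25 μg/ml, wells inoculated with bacterial suspension, 36 °C for 24 h. MIC = lowest concentration with no turbidity (no visible growth). Chloramphenicol as reference.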

Bacillus subtilis [16] = experiment: Antibacterial activity against Bacillus subtilis after 24 hrs by microdilution susceptibility assay; how it was run: as §3
Klebsiella pneumoniae [17] = experiment: Antibacterial activity against Klebsiella pneumoniae after 24 hrs by microdilution susceptibility assay; how it was run: as §3
Proteus vulgaris [18] = experiment: Antibacterial activity against Proteus vulgaris after 24 hrs by microdilution susceptibility assay; how it was run: as §3
Fusarium solani [19] = experiment: Antifungal activity against Fusarium solani after 48 hrs by microdilution susceptibility assay
How it was run: (§4)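 Fungal strains from NCIM. Microdilution: stocks at 800 μg/ml in DMSO, two-fold dilutions 400 down to 6.25 μg/ml, wells inoculated with fungal suspension, incubated 36 °C for 48 h. MIC read as lowest concentration without turbidity. Ketoconazole reference.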

Curvularia lunata [20] = experiment: Antifungal activity against Curvularia lunata after 48 hrs by microdilution susceptibility assay; how it was run: as §4
Aspergillus niger [21] = experiment: Antifungal activity against Aspergillus niger after 48 hrs by microdilution susceptibility assay; how it was run: as §4
[22] = Antioxidant activity assessed as inhibition of nitric oxide production at 100 uM
How it was run: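 Sodium nitroprusside ([…]) in phosphate buffer pH 7.4 incubated with 100 μM compound (dioxane/methanol) at 25 °C for 120 min; solvent-only control. Aliquots mixed 1:1 with Griess reagent (1% sulfanilamide, 0.1% N-naphthylethylenediamine, 2% phosphoric acid). Absorbance at 546 nm, triplicate.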

[23] = test system: Radical scavenging activity; experiment: Antioxidant activity assessed as DPPH radical scavenging activity at 100 uM
How it was run: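 Compound (100 μM) added to 100 μM DPPH in dioxane/ethanol. Kept at ambient temperature 20 min, then absorbance read at 517 nm. Percent DPPH scavenging taken from difference between test and control.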

[24] = Antioxidant activity assessed as increase in reducing power at 100 uM
How it was run: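 Oyaizu method. Compound at 100 μM in methanol mixed with 0.2 M phosphate buffer pH 6.6 and 1% potassium ferricyanide, 50 °C for 20 min. 10% TCA added, then centrifuged 3000 rpm for 10 min. Upper layer mixed with water and 0.1% FeCl3; absorbance read at 700 nm.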

Row | MIC (Staphylococcus aureus [15]) | MIC (Bacillus subtilis [16]) | MIC (Klebsiella pneumoniae [17]) | MIC (Fusarium solani [19]) | MIC (Curvularia lunata [20]) | MIC (Aspergillus niger [21]) | SMILES | zone of inhibition at 100 µg/disc (Staphylococcus aureus [1]) | zone of inhibition at 200 µg/disc (Staphylococcus aureus [2]) | zone of inhibition at 100 µg/disc (Bacillus subtilis [3]) | zone of inhibition at 200 µg/disc (Bacillus subtilis [4]) | zone of inhibition at 100 µg/disc (Klebsiella pneumoniae [5]) | zone of inhibition at 200 µg/disc (Klebsiella pneumoniae [6]) | zone of inhibition at 100 µg/disc (Proteus vulgaris [7]) | zone of inhibition at 200 µg/disc (Proteus vulgaris [8]) | zone of inhibition at 100 µg/disc (Fusarium solani [9]) | zone of inhibition at 200 µg/disc (Fusarium solani [10]) | zone of inhibition at 100 µg/disc (Curvularia lunata [11]) | zone of inhibition at 200 µg/disc (Curvularia lunata [12]) | zone of inhibition at 100 µg/disc (Aspergillus niger [13]) | zone of inhibition at 200 µg/disc (Aspergillus niger [14]) | also measured
1 | 25 µg/mL (≈ 61.7 µM) | 12.5 µg/mL (≈ 30.9 µM) | 50 µg/mL (≈ 123 µM) | 50 µg/mL (≈ 123 µM) | 12.5 µg/mL (≈ 30.9 µM) | 25 µg/mL (≈ 61.7 µM) | O=S(=O)(CC1=NCCS1)c1c[nH]cc1S(=O)(=O)c1ccc(Cl)cc1 | 32 mm | 34 mm | 33 mm | 35 mm | 27 mm | 29 mm | 29 mm | 30 mm | 35 mm | 38 mm | 36 mm | 41 mm | 34 mm | 38 mm | MIC (Proteus vulgaris [18]): 50 µg/mL (≈ 123 µM); inhibition [22]: 41.4%; inhibition [23]: 40.5%; inhibition [24]: 40.4%
2 | 100 µg/mL (≈ 270 µM) | 50 µg/mL (≈ 135 µM) | 100 µg/mL (≈ 270 µM) | 100 µg/mL (≈ 270 µM) | 100 µg/mL (≈ 270 µM) | 100 µg/mL (≈ 270 µM) | O=S(=O)(CC1=NCCS1)c1c[nH]cc1S(=O)(=O)c1ccccc1 | 29 mm | 30 mm | 30 mm | 32 mm | 23 mm | 25 mm | 24 mm | 28 mm | 34 mm | 37 mm | 32 mm | 35 mm | 30 mm | 33 mm | MIC (Proteus vulgaris [18]): 100 µg/mL (≈ 270 µM); inhibition [22]: 34.6%; inhibition [23]: 33.8%; inhibition [24]: 32.4%

Row | SMILES | MIC (Staphylococcus aureus [15]) | MIC (Bacillus subtilis [16]) | MIC (Klebsiella pneumoniae [17]) | MIC (Fusarium solani [19]) | MIC (Curvularia lunata [20]) | MIC (Aspergillus niger [21]) | zone of inhibition at 100 µg/disc (Staphylococcus aureus [1]) | zone of inhibition at 200 µg/disc (Staphylococcus aureus [2]) | zone of inhibition at 100 µg/disc (Bacillus subtilis [3]) | zone of inhibition at 200 µg/disc (Bacillus subtilis [4]) | zone of inhibition at 100 µg/disc (Klebsiella pneumoniae [5]) | zone of inhibition at 200 µg/disc (Klebsiella pneumoniae [6]) | zone of inhibition at 100 µg/disc (Proteus vulgaris [7]) | zone of inhibition at 200 µg/disc (Proteus vulgaris [8]) | zone of inhibition at 100 µg/disc (Fusarium solani [9]) | zone of inhibition at 200 µg/disc (Fusarium solani [10]) | zone of inhibition at 100 µg/disc (Curvularia lunata [11]) | zone of inhibition at 200 µg/disc (Curvularia lunata [12]) | zone of inhibition at 100 µg/disc (Aspergillus niger [13]) | zone of inhibition at 200 µg/disc (Aspergillus niger [14]) | also measured
3 | CC(=O)N1CCN(c2ccc(OCC3COC(Cn4ccnc4)(c4ccc(Cl)cc4Cl)O3)cc2)CC1 (configuration not stated) [KETOCONAZOLE] |  |  |  | 12.5 µg/mL (≈ 23.5 µM) | 6.25 µg/mL (≈ 11.8 µM) | 6.25 µg/mL (≈ 11.8 µM) |  |  |  |  |  |  |  |  | 38 mm | 42 mm | 41 mm | 44 mm | 36 mm | 39 mm | 
